In ChEMBL document CHEMBL4130578, “Synthesis, biological evaluation and structure-activity relationship studies of hederacolchiside E and its derivatives as potential anti-Alzheimer agents” (Eur J Med Chem, 2018) one finds Activity and viability data, which are given here for 4 compounds.

Active and inactive are the calls of the source. The calls are words filed in the database; no cut-off is given here.

In data set [1] the test system is PC-12. As to the kind of experiment: Cytoprotection against H2O2-induced cell injury in rat PC12 cells assessed as increase in cell viability at 20 uM preincubated for 12 hrs followed by H2O2 addition measured after 12 hrs by MTT assay. The format is functional, cell-based. The essentials: (§1)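 PC12 cells grown in RPMI-1640 with 15% FBS and penicillin/streptomycin, subcultured every 2 days and cultured 8 days before use. Cells seeded at 1 × 10^4/well, after 12 h pretreated with compound 12 h, then exposed to 200 µM H2O2 for 12 h. MTT added for 4 h, formazan dissolved in DMSO, OD 490 nm read. Viability given as % of untreated control, mean ± SD, n = 3, ANOVA with Dunnett's test.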

The test system of data set [2] is PC-12. Briefly: Cytoprotection against H2O2-induced cell injury in rat PC12 cells assessed as increase in cell viability at 1 to 10 uM preincubated for 12 hrs followed by H2O2 addition measured after 12 hrs by MTT assay. The data set is classed as functional, cell-based. The essentials:
as §1

For data set [3], the system named is PC-12. As to the kind of experiment: Cytotoxicity against rat PC12 cells assessed as decrease in cell viability at 50 uM after 12 hrs by MTT assay. The format is cell-based. To be noted: pc-12, 12 h. (Formazan colour is commonly taken as a measure of viable cells.)
In data set [4] the test system is PC-12. Briefly: Cytoprotection against amyloid beta (1 to 42)-induced cell injury in rat PC12 cells assessed as cell viability at 10 uM preincubated for 12 hrs followed by amyloid beta (1 to 42) addition measured after 12 hrs by MTT assay (reference value: 55.3 +/- 1.5%). The data set is classed as functional. The conditions noted are these: read-out: Activity.

In data set [5] the test system is PC-12. Briefly: Cytoprotection against amyloid beta (1 to 42)-induced cell injury in rat PC12 cells assessed as cell viability at 50 uM preincubated for 12 hrs followed by amyloid beta (1 to 42) addition measured after 12 hrs by MTT assay (reference value: 55.3 +/- 1.5%). The format is functional. To be noted: read-out: Activity.
For data set [6], the system named is PC-12. Briefly: Cytoprotection against amyloid beta (1 to 42)-induced cell injury in rat PC12 cells assessed as cell viability at 100 uM preincubated for 12 hrs followed by amyloid beta (1 to 42) addition measured after 12 hrs by MTT assay (reference value: 55.3 +/- 1.5%). The format is functional. To be noted: read-out: Activity.
For data set [7], the system named is PC-12. As to the kind of experiment: Cytoprotection against amyloid beta (1 to 42)-induced toxicity in rat PC12 cells assessed as LDH release at 10 uM preincubated with cells followed by amyloid beta (1 to 42) addition measured after 24 hrs by LDH assay (reference value: 153%). The format is functional.
The test system of data set [8] is PC-12. As to the kind of experiment: Cytoprotection against amyloid beta (1 to 42)-induced toxicity in rat PC12 cells assessed as LDH release at 50 uM preincubated with cells followed by amyloid beta (1 to 42) addition measured after 24 hrs by LDH assay (reference value: 153%). The data set is classed as functional. Background: LDH in the medium is a marker of cell lysis.

Data set [9] has as its system PC-12. As to the kind of experiment: Cytoprotection against amyloid beta (1 to 42)-induced toxicity in rat PC12 cells assessed as LDH release at 100 uM preincubated with cells followed by amyloid beta (1 to 42) addition measured after 24 hrs by LDH assay (reference value: 153%). The format is functional.
The subject of data set [10] is PC-12. Briefly: Cytoprotection against amyloid beta (1 to 42)-induced oxidative damage in rat PC12 cells assessed as intracellular ROS level at 10 uM preincubated with cells followed by amyloid beta (1 to 42) addition measured after 24 hrs by DCFH-DA staining based flow cytometry (reference value: 51.4%). The format is functional. (A flow cytometer gives signals particle by particle.)

For data set [11], the system named is PC-12. Briefly: Cytoprotection against amyloid beta (1 to 42)-induced oxidative damage in rat PC12 cells assessed as intracellular ROS level at 50 uM preincubated with cells followed by amyloid beta (1 to 42) addition measured after 24 hrs by DCFH-DA staining based flow cytometry (reference value: 51.4%). The data set is classed as functional.
For data set [12], the system named is PC-12. As to the kind of experiment: Cytoprotection against amyloid beta (1 to 42)-induced oxidative damage in rat PC12 cells assessed as intracellular ROS level at 100 uM preincubated with cells followed by amyloid beta (1 to 42) addition measured after 24 hrs by DCFH-DA staining based flow cytometry (reference value: 51.4%). The data set is classed as functional.

The test system of data set [13] is PC-12. Briefly: Cytoprotection against amyloid beta (1 to 42)-induced oxidative damage in rat PC12 cells assessed as reduction in intracellular ROS level preincubated with cells followed by amyloid beta (1 to 42) addition measured after 24 hrs by DCFH-DA staining based flow cytometry. The format is functional, cell-based.
Data set [14] relates to PC-12. As to the kind of experiment: Cytoprotection against amyloid beta (1 to 42)-induced damage in rat PC12 cells assessed as reduction in intracellular MDA level preincubated with cells followed by amyloid beta (1 to 42) addition measured after 24 hrs by TBA assay. The data set is classed as functional, cell-based. A digest of the protocol:
(§2)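 For the MDA readout, PC12 cells were given 40 µM Aβ1-42 for 24 h with or without compound (10, 50, 100 µM). Samples were mixed with two volumes of TBA reagent (0.375% TBA, 15% trichloroacetic acid, 0.1 mM EDTA) and heated at 95 °C for 40 min. After cooling and centrifugation at 3000 × g for 10 min, supernatant A532 was read. Mean ± SD, n = 3.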

For data set [15], the system named is PC-12. As to the kind of experiment: Cytoprotection against amyloid beta (1 to 42)-induced damage in rat PC12 cells assessed as intracellular MDA level at 10 uM preincubated with cells followed by amyloid beta (1 to 42) addition measured after 24 hrs by TBA assay. The format is functional. A digest of the protocol:
as §2

Data set [16] relates to PC-12. Briefly: Cytoprotection against amyloid beta (1 to 42)-induced damage in rat PC12 cells assessed as intracellular MDA level at 50 uM preincubated with cells followed by amyloid beta (1 to 42) addition measured after 24 hrs by TBA assay. The format is functional. A digest of the protocol: as §2
The test system of data set [17] is PC-12. As to the kind of experiment: Cytoprotection against amyloid beta (1 to 42)-induced damage in rat PC12 cells assessed as intracellular MDA level at 100 uM preincubated with cells followed by amyloid beta (1 to 42) addition measured after 24 hrs by TBA assay. The data set is classed as functional. A digest of the protocol: as §2
Data set [18] has as its system PC-12. As to the kind of experiment: Cytoprotection against H2O2-induced cell injury in rat PC12 cells assessed as increase in cell viability preincubated for 12 hrs followed by H2O2 addition measured after 12 hrs by MTT assay. The format is functional, cell-based. The essentials:
as §1

For data set [19], the system named is PC-12. Briefly: Cytoprotection against H2O2-induced cell injury in rat PC12 cells assessed as increase in cell viability at 1 to 50 uM preincubated for 12 hrs followed by H2O2 addition measured after 12 hrs by MTT assay. The format is functional, cell-based. A digest of the protocol:
as §1

As for `CC1=NN(c2ccccc2)C(=O)C1`, the outcome in data set [1] was Active.
For the compound `C[C@@H]1O[C@@H](O[C@H]2[C@H](O)[C@@H](O)[C@H](OC[C@H]3O[C@@H](OC(=O)[C@]45CCC(C)(C)C[C@H]4C4=CC[C@@H]6[C@@]7(C)CC[C@H](O[C@@H]8OC[C@H](O)[C@H](O)[C@H]8O)C(C)(C)[C@@H]7CC[C@@]6(C)[C@]4(C)CC5)[C@H](O)[C@@H](O)[C@@H]3O)O[C@@H]2CO)[C@H](O)[C@H](O)[C@H]1O` [CIWUJIANOSIDE C3], the outcome in data set [2] was Active. Further, the Activity result in data set [3] was “Toxic”; in [7] it was 143.7%; in [8], 134.4%; in data set [9] it was 126.3%; in data set [10], 45%; in data set [11], 30.7%. In addition, the Activity in data set [12] is 20.6%; in [13] it was “Dose-dependent effect”; in data set [14] it was “Dose-dependent effect”; in data set [15], 2 nmol/mL; in [16], 1.6 nmol/mL; in data set [17], 1.2 nmol/mL. In addition, the viability at 10 µM in data set [4] was 55.9%. Further, the viability at 50 µM in data set [5] turned out to be 69.9%. For the same compound, the viability at 100 µM in data set [6] worked out at 79.1%.
Turning to `C[C@@H]1O[C@@H](O[C@H]2[C@H](O[C@H]3CC[C@]4(C)[C@H]5CC=C6[C@@H]7CC(C)(C)CC[C@]7(C(=O)O[C@@H]7O[C@H](CO[C@@H]8O[C@H](CO)[C@@H](O[C@@H]9O[C@@H](C)[C@H](O)[C@@H](O)[C@H]9O)[C@H](O)[C@H]8O)[C@@H](O)[C@H](O)[C@H]7O)CC[C@@]6(C)[C@]5(C)CC[C@H]4C3(C)C)OC[C@H](O[C@@H]3O[C@H](CO)[C@@H](O)[C@H](O)[C@H]3O)[C@@H]2O)[C@H](O)[C@H](O)[C@H]1O`, the Activity entry in data set [18] was “Dose-dependent effect”; in data set [7] it was 147.4%; in [8], 138.5%; in [9], 126.7%; in data set [10], 43%; in data set [11], 35%. In addition, the Activity in data set [12] is 29.2%; in data set [13], “Dose-dependent effect”; in [14], “Dose-dependent effect”; in data set [15], 2.5 nmol/mL; in data set [16] it was 1.9 nmol/mL; in data set [17], 1.3 nmol/mL. The viability at 10 µM in [4] amounted to 57%. For the same compound, the viability at 50 µM in data set [5] turned out to be 65.8%. The viability at 100 µM in data set [6] was 70.4%.
For `C[C@@H]1O[C@@H](O[C@H]2[C@H](O[C@H]3CC[C@]4(C)[C@H]5CC=C6[C@@H]7CC(C)(C)CC[C@]7(C(=O)O[C@@H]7O[C@H](CO)[C@@H](O[C@@H]8O[C@@H](C)[C@H](O)[C@@H](O)[C@H]8O)[C@H](O)[C@H]7O)CC[C@@]6(C)[C@]5(C)CC[C@H]4C3(C)C)OC[C@H](O[C@@H]3O[C@H](CO)[C@@H](O)[C@H](O)[C@H]3O)[C@@H]2O)[C@H](O)[C@H](O)[C@H]1O`, the result in data set [19] was Active. The viability at 10 µM in [4] amounted to 59.3%. In addition, the viability at 50 µM in [5] worked out at 63.3%.
